From ChEMBL document CHEMBL1126803, “Stereospecific and selective 5-HT2 antagonism in a series of 5-substituted trans-1-piperazino-3-phenylindans” (J Med Chem, 1993)
Where “and” joins values, the source holds several entries; their conditions need not be identical. Equal entries are not always repeated.

Tests used:
[1] = molecular target: Serotonin 2 (5-HT2) receptor (Rattus norvegicus, UniProt P30994+P08909+P14842); experiment: Displacement of [3H]ketanserin from 5-hydroxytryptamine 2 receptor in rat cortical membranes; type: cell membranes, Membrane
Procedure, shortened: (§1)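 Radioligand displacement from rat brain membranes: 3H-ketanserin on cortical membranes (5-HT2), 3H-prazosin on whole brain membranes (alpha1), 3H-spiperone on striatal membranes (D2). Two full concentration-effect curves per compound, each with five test drug concentrations in triplicate spanning three decades. IC50 estimated from curves on a log-concentration scale. Outliers beyond 3 times the sd-ratio were discarded after extra determinations.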

Rattus norvegicus [2] = organism: Rattus norvegicus; experiment: Tested for inhibition of quipazine-induced head twitches in rats after 24 hours of pretreatment; type: functional
Procedure, shortened: (§2)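 Test drug was given sc or po to rats 2 or 24 h before quipazine (15 µmol/kg, sc). Head twitches were counted 30-40 min after quipazine, at least four animals per dose. Counts were expressed as percent of a quipazine-only control group.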

[3] = molecular target: T1, Adrenergic receptor alpha-1 (Rattus norvegicus, UniProt P15823+P23944+P43140); experiment: Displacement of [3H]prazosin from alpha-1 adrenoceptors in whole rat brain membranes; type: cell membranes; procedure, shortened: as §1
T1 sequence (P15823 whole entry): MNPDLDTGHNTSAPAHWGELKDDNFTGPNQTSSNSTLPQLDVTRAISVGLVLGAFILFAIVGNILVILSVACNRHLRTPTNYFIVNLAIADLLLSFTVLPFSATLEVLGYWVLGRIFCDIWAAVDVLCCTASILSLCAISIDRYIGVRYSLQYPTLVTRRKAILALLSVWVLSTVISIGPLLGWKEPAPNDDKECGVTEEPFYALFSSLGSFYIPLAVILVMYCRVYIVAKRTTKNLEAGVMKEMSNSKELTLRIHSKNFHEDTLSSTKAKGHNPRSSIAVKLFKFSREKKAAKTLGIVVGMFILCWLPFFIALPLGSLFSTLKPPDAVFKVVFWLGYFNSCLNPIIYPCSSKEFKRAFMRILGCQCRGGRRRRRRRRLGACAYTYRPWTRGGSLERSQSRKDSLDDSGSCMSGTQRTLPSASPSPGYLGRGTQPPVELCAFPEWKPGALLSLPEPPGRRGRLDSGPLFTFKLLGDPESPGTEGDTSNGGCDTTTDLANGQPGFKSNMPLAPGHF
T1 sequence (P23944 whole entry): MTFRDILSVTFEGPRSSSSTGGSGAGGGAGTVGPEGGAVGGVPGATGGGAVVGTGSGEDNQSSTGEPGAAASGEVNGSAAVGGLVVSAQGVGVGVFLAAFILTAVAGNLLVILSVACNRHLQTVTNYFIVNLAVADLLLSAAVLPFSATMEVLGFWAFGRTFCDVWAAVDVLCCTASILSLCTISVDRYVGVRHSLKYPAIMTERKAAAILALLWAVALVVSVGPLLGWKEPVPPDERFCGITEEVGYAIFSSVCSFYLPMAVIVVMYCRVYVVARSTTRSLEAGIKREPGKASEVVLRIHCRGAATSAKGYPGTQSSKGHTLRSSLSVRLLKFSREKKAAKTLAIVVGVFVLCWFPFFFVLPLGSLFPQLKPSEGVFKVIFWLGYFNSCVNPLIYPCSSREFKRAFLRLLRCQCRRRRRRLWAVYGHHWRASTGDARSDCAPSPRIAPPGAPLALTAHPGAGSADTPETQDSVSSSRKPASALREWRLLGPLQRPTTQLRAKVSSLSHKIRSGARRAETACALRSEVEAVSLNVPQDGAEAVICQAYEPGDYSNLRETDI
T1 sequence (P43140 whole entry): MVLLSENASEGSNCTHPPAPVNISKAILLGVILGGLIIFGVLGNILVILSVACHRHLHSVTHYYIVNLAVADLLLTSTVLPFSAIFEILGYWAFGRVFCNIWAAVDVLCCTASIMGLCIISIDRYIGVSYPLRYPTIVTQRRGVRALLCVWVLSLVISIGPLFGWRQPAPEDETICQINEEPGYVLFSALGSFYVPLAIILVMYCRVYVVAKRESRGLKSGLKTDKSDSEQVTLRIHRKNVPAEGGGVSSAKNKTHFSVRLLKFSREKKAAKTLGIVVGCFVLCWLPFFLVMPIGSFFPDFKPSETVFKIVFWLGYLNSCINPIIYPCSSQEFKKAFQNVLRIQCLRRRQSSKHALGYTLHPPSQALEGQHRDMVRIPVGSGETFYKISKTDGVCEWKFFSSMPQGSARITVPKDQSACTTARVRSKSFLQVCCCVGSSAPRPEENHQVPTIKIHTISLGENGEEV

Rattus norvegicus [4] = organism: Rattus norvegicus; experiment: Tested for inhibition of pergolide-induced rotation in 6-OH-DA-lesioned rats after 2 hr; type: functional
Procedure, shortened: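 Unilateral 6-OHDA-lesioned rats were given test drug sc 2 h before pergolide (0.05 µmol/kg, sc), which induces contralateral circling. Each dose's effect was expressed as percent of the mean of control sessions held 1 week before and 1 week after the test session in the same rat. At least four rats per dose; ED50 by log-probit analysis.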

Rattus norvegicus [5] = organism: Rattus norvegicus; experiment: Tested for inhibition of quipazine-induced head twitches in rats after 2 hours of pretreatment; type: functional; procedure, shortened: as §2
Rattus norvegicus [6] = organism: Rattus norvegicus; experiment: Inhibition of quipazine-induced head twitches in rats after 2 hrs of pretreatment; type: functional; procedure, shortened: as §2
Rattus norvegicus [7] = organism: Rattus norvegicus; experiment: Tested for inhibition of quipazine-induced head twitches after 24 hours of pretreatment; type: functional; procedure, shortened: as §2
D(2) dopamine receptor = D(2) dopamine receptor (Rattus norvegicus, UniProt P61169); experiment: Displacement of [3H]spiperone from dopamine D2 receptors in rat striatal membranes; type: cell membranes, Membrane; procedure, shortened: as §1
D(2) dopamine receptor, sequence (P61169 whole entry): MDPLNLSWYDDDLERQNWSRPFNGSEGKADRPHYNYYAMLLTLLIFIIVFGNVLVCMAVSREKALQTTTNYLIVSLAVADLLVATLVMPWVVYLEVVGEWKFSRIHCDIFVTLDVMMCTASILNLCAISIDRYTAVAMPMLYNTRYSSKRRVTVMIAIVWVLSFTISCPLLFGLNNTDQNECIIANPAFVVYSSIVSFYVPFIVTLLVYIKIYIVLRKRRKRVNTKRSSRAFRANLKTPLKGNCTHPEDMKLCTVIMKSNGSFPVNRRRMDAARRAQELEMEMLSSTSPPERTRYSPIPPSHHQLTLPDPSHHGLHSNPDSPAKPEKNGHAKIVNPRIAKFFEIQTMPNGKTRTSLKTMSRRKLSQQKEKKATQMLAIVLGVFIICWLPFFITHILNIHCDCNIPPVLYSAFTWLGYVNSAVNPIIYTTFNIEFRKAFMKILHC

Rattus norvegicus [8] = organism: Rattus norvegicus; experiment: Tested for inhibition of norepinephrine uptake in rat brain membranes; type: functional, Membrane
Rattus norvegicus [9] = organism: Rattus norvegicus; experiment: Tested for inhibition of dopamine uptake in rat brain membranes; type: functional, Membrane
[10] = Rattus norvegicus, read-out: ED50

| IC50 [1] | IC50 [3] | IC50 (D(2) dopamine receptor) | IC50 (Rattus norvegicus [8]) | IC50 (Rattus norvegicus [9]) | SMILES | ED50 (Rattus norvegicus [2]) | ED50 (Rattus norvegicus [4]) | ED50 (Rattus norvegicus [5]) | ED50 (Rattus norvegicus [6]; [10]) | ED50 (Rattus norvegicus [7]) | ED50 (Rattus norvegicus [6]) |
| --- | --- | --- | --- | --- | --- | --- | --- | --- | --- | --- | --- |
| 1.5 nM | 52 nM |  |  |  | Fc1ccc(C2CC(N3CCN(CCN4CCNC4=S)CC3)c3ccc(Cl)cc32)cc1.O=C(O)/C=C\C(=O)O (configuration not stated) | 1.4 µmol/kg | > 14 µmol/kg | 0.077 µmol/kg |  |  |  |
| 1.5 nM | 110 nM | 230 nM |  |  | Fc1ccc(C2CC(N3CCN(CCN4CCN=C4S)CC3)c3ccc(F)cc32)cc1.O=C(O)/C=C\C(=O)O.O=C(O)/C=C\C(=O)O (configuration not stated) |  | > 15 µmol/kg |  | 0.12 µmol/kg | 0.62 µmol/kg |  |
| 12 nM | 72 nM | 330 nM |  |  | Cl.Cl.OCCN1CCN(C2CC(c3ccc(F)cc3)c3cc(F)ccc32)CC1 (single isomer, unassigned; (+)) |  |  |  |  |  | 0.33 µM/kg |
| 0.95 nM | 43 nM | 140 nM |  |  | Cl.Cl.Fc1ccc(C2CC(N3CCN(CCN4CCCNC4=S)CC3)c3ccc(F)cc32)cc1 (single isomer, unassigned; (+)) |  | > 37 µmol/kg |  | 0.017 µmol/kg | 0.011 µmol/kg |  |
| 1.1 nM | 41 nM | 280 nM |  |  | O=C(O)/C=C\C(=O)O.O=C(O)/C=C\C(=O)O.O=C1NCCCN1CCN1CCN(C2CC(c3ccc(F)cc3)c3cc(F)ccc32)CC1 (single isomer, unassigned; (+)) |  | > 15 µmol/kg |  |  |  | 0.029 µM/kg and 0.07 µM/kg |
| 230 nM | 2500 nM | 6300 nM |  |  | Cl.Cl.OCCN1CCN(C2CC(c3ccc(F)cc3)c3cc(Cl)ccc32)CC1 (single isomer, unassigned; (+)) |  |  |  |  |  | >2.8 µM/kg |
| 1.3 nM | 62 nM | 94 nM |  |  | O=C(O)/C=C\C(=O)O.O=C(O)/C=C\C(=O)O.O=C1NCCCN1CCN1CCN(C2CC(c3ccc(F)cc3)c3cc(Cl)ccc32)CC1 (single isomer, unassigned; (-)) | 0.072 µmol/kg | > 15 µmol/kg |  | 0.11 µmol/kg |  |  |
| 1.1 nM | 210 nM | 200 nM | 2900 nM | 1900 nM | CC(C)N1CCN(CCN2CCN(C3CC(c4ccc(F)cc4)c4cc(Cl)ccc43)CC2)C1=O.O=C(O)/C=C\C(=O)O.O=C(O)/C=C\C(=O)O (single isomer, unassigned; (-)) |  | > 14 µmol/kg |  |  |  |  |
| 11 nM | 210 nM | 370 nM |  |  | Cl.Cl.OCCN1CCN(C2CC(c3ccc(F)cc3)c3cc(Cl)ccc32)CC1 (single isomer, unassigned; (-)) |  |  |  |  |  | 0.86 µM/kg |
| 75 nM | 340 nM | 1300 nM | 50 nM | 70 nM | CC(C)N1CCN(CCN2CCN(C3CC(c4ccc(F)cc4)c4cc(Cl)ccc43)CC2)C1=O.O=C(O)/C=C\C(=O)O.O=C(O)/C=C\C(=O)O (stereo in doubt; (+)-20) |  |  |  |  |  | >7 µM/kg |
| 500 nM | 1100 nM | 22000 nM |  |  | Cl.Cl.OCCN1CCN(C2CC(c3ccc(F)cc3)c3cc(F)ccc32)CC1 (stereo in doubt; (-)-13) |  |  |  |  |  | >2.8 µM/kg |
| 0.75 nM | 67 nM | 33 nM |  |  | Cl.Cl.Fc1ccc(C2CC(N3CCN(CCN4CCCNC4=S)CC3)c3ccc(Cl)cc32)cc1 (stereo in doubt; (-)-39) |  | > 18 µmol/kg |  | 0.041 µmol/kg | 0.021 µmol/kg |  |
|  | 2.6 nM |  |  |  | O=C1NCCN1CCN1CCN([C@@H]2C[C@@H](c3ccc(F)cc3)c3ccccc32)CC1 [IRINDALONE] |  | 7.4 µmol/kg |  | 0.58 µmol/kg | 0.75 µmol/kg |  |
|  |  |  |  |  | Cc1nc2sccn2c(=O)c1CCN1CCC(=C(c2ccc(F)cc2)c2ccc(F)cc2)CC1 [RITANSERIN] |  | > 21 µmol/kg |  |  |  |  |
